In the library only some 1.2% were active in any assay of this set; here they are far more common.
RAD52 anneal inh – blocks human RAD52 DNA annealing. P43351. recombinant RAD52 DNA annealing, FRET fluorescence. inhibition, % at 18.7 µM. actives 0.46% (n = 360,000). AID 651710;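 active = every replicate showing at least 50% inhibition; inconclusive = mean inhibition at least 50% but not in every replicate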
AF4-AF9 inh – blocks AF4 peptide binding to human AF9; AlphaScreen, biotin-AF4 peptide binding to FLAG-AF9; inhibition, % at 10 µM; actives 0.47% (n = 350,000); P42568;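 active = every replicate reaching a set inhibition limit, whatever the replicate mean, cut at about 25% in these data; inconclusive = mean inhibition reaches that limit but some replicates miss it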
NSD2 inh – NSD2 (human) methyltransferase inhibition; NSD2 peptide methylation, AlphaScreen, 120 min; inhibition, % at 12.5 µM; actives 0.54% (n = 310,000); in the data active = inhibition above about 50%
Glyco luc inh – blocks N-linked glycosylation in D54 reporter cells; D54 ERlucT glycosylation luciferase reporter, 24 h; percent of 100 nM tunicamycin response; actives 0.23% (n = 360,000); reporter increase, % at 12.5 µM;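 active = mean luciferase reporter signal, scaled so untreated is 0 and the glycosylation-blocking control 100, at or above a set limit in every replicate; inconclusive = mean reaches the limit but not every replicate does; inactive = mean below the limit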;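 also: luciferase carries N-glycosylation sites so blocking glycosylation raises the light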
FN deposit inh – fibronectin deposition inhibition; inhibition, % at 12.6 µM; AH1F fibroblasts, Alexa488-fibronectin deposition fluorescence, overnight; actives 0.086% (n = 350,000);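 active = mean inhibition across replicates of 30% or more, regardless of how many single replicates reach that level; inconclusive = mean under 30% yet at least half of replicates reach 30%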
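Schedule: 1 h cell adhesion before compound, then overnight fibronectin incubation; test system: AH1F fibroblast monolayer depositing Alexa488-labelled fibronectin into matrix; quantity: 10000 AH1F cells per well; probe or stimulus: fluorescent fibronectin at 24 nM final; signal: fluorescence, ex 485 nm, em 525 nm; evaluation: percent inhibition as loss of matrix-bound fibronectin fluorescence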
RAD54 branch – inhibitors of human RAD54 branch migration; RAD54 Holliday junction branch migration, FAM/BHQ fluorescence; Q92698; inhibition, % at 10.4 µM; actives 0.14% (n = 360,000);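 active = mean normalized replicate activity at least 40 and at least half of replicates scoring 40 or more; inconclusive = only one of the two criteria met; inactive = mean below 40 and under half of replicates reaching 40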;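 also: inhibitors cause a drop in the FAM fluorescence signal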
Target sequence (Q92698 whole entry, looked up): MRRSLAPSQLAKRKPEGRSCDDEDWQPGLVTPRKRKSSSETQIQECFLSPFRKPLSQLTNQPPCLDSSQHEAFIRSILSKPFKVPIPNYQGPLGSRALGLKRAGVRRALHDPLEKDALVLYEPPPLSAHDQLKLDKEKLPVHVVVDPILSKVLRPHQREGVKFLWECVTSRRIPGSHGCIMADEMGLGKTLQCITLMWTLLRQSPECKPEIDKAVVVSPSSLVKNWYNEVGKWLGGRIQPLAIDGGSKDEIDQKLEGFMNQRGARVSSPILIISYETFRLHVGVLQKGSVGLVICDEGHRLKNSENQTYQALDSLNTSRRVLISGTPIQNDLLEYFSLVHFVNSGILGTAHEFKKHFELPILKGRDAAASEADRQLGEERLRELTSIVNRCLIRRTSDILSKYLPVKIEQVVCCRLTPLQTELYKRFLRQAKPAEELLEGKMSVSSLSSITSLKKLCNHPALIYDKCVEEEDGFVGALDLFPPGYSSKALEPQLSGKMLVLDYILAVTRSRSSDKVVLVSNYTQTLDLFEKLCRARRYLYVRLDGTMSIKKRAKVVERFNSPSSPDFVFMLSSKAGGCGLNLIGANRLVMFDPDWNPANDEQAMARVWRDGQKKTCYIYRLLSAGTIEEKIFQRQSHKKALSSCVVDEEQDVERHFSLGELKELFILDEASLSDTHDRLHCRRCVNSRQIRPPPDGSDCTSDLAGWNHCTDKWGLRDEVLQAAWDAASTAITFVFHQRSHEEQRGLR
Hits are given with their value; i = inactive; ? = inconclusive; nt = not tested or not shown; ! = a repeat was not active.

SMILES	RAD52 anneal inh	AF4-AF9 inh	NSD2 inh	Glyco luc inh	FN deposit inh	RAD54 branch
CC(=O)N1[C@@H](CO)[C@@H](c2ccccc2)C12CN(C(=O)c1ccccc1)C2	i	i	nt	nt	nt	nt
COc1cccc(-c2ccc(C3[C@@H]4CN(S(=O)(=O)c5cccc(OC)c5)C[C@H]3N4)cc2)c1 (some centres undefined)	70!	i	nt	nt	i	nt
Cc1cccc(-c2ccc(C3[C@H]4CNC[C@@H]3N4S(=O)(=O)c3ccccc3C)cc2)c1 (some centres undefined)	i	i	nt	nt	i	nt
COc1cc2c(cc1OC)C(c1cccs1)N(C(=O)c1cccnc1)CC2 (centres undefined)	i	i	i	80.2	i	i
CCOC(=O)N1CCC(NC(=S)Nc2ccc3nc(N4CCN(CC)CC4)cc(C)c3c2)CC1	i	i	i	i	i	nt
COc1ccc(NC(=O)N2[C@@H]3CNC[C@H]2C3c2ccc(-c3cccc(OC)c3)cc2)cc1 (some centres undefined)	i	i	nt	nt	i	nt
O=C(c1ccc(F)cc1)N1CCCCN2[C@H](C1)[C@@H](c1ccc(-c3ccc(F)cc3)cc1)[C@@H]2CO	i	i	nt	nt	nt	i
CN1CCN(CC(=O)Nc2cc(N(C)C)nc3ccccc23)CC1	i	i	i	43.8	i	nt
CC1(C(=O)NC(=S)N(Cc2ccccc2)c2ccccn2)CC1(Cl)Cl (centres undefined)	i	i	i	i	i	nt
O=C(Nc1ccc(F)cc1)C(Sc1nnc2ccccn12)c1ccccc1 (centres undefined)	i	49.5	i	i	i	nt
O=c1c(Cl)c(Cl)cnn1Cc1nnc(-c2ccccc2Br)o1	i	i	i	i	39.3	nt
COc1ccc(CC2(C)OC(c3ccc([N+](=O)[O-])cc3)=NN2C(C)=O)cc1 (centres undefined)	i	27	i	i	i	nt
CCOc1cc(-c2c(C#N)c(N)nc3c2CCc2ccccc2-3)ccc1O	nt	nt	i	46.1	i	nt
C[C@@H]1CCCCO[C@@H](CN(C)CC2CC2)[C@H](C)CN([C@H](C)CO)C(=O)c2cc(NC(=O)Nc3ccc4c(c3)OCO4)ccc2O1	i	?	nt	nt	i	i
CCOC(=O)C(C)Oc1cccc2c(=O)n(CC(=O)Nc3ccc4c(c3)OCCO4)ccc12 (centres undefined)	i	45	nt	i	i	i
COc1ccc(C(=O)NC2CCCCC2)cc1S(=O)(=O)N1CCCC1	nt	nt	i	i	i	i
O=C(/C=C/c1ccc([N+](=O)[O-])cc1)/C=C/c1ccco1	i	i	i	31	i	i
CCOC(=O)c1ccc(-c2ccc(/C=N/NC(=O)CN(c3cccc(C)c3)S(C)(=O)=O)o2)cc1	i	i	i	28.2	i	nt
COc1ccc(/C=N/NC(=O)c2ccc(COc3ccccc3Cl)o2)c(OC)c1C	nt	nt	i	43.3	i	i
CN=c1scc(-c2cccs2)n1/N=C/c1ccc(O)c(O)c1O	i	40	i	i	i	nt
Cc1ccc2c(c1)[C@H]1[C@H](CO2)[C@H](c2ccccc2)[C@]2(C)C(=O)Nc3cc(F)c(F)cc3C(=O)N12	i	i	nt	i	i	i
CN(C)c1ccc2c(c1)[C@@H]1C[C@@H](CC(=O)NCCN3CCCCC3)O[C@H](CO)[C@@H]1O2	i	i	nt	nt	nt	55.3
CCC(C)N1CCC2(CC1)N=c1c(c3c4c5c(C)c(O)c3c(O)c1=NC(=O)C(C)=CC=C[C@H](C)[C@H](O)[C@@H](C)[C@@H](O)[C@@H](C)[C@H](OC(C)=O)[C@H](C)[C@@H](OC)C=CO[C@@](C)(O5)C4=O)N2 (some centres undefined)	i	27	nt	i	i	i
O=C(O)c1ccccc1CN1C[C@H]2O[C@H](CNS(=O)(=O)c3ccc(Cl)cc3)CC[C@H]21	i	i	nt	nt	nt	nt
CC(=O)Nc1ccc2c(c1)C(=O)N(C)[C@H]1CC[C@H](CC(=O)NCc3ccc(Cl)cc3)O[C@@H]1CO2	i	i	nt	nt	i	i
SMILES	RAD52 anneal inh	AF4-AF9 inh	NSD2 inh	Glyco luc inh	FN deposit inh	RAD54 branch
COc1ccc(CN(C)C[C@H]2Oc3c(NS(=O)(=O)c4ccc(F)cc4)cccc3C(=O)N([C@H](C)CO)C[C@H]2C)cc1	i	i	nt	nt	nt	i
Cc1ccc(-n2cc(CNCCc3ncc(C)[nH]3)c(-c3ccc(F)cc3)n2)cc1	i	28.0	i	i	i	nt
C[C@@H]1CCCCO[C@H](CN(C)Cc2ccc(C(F)(F)F)cc2)[C@@H](C)CN([C@H](C)CO)C(=O)c2cc(N(C)C)ccc2O1	i	i	nt	nt	nt	i
C[C@H](CO)N1C[C@H](C)[C@@H](CN(C)C(=O)Nc2ccccc2C(F)(F)F)OCc2ccccc2-c2ccccc2C1=O	nt	nt	nt	nt	i	nt
C[C@H](CO)N1C[C@H](C)[C@@H](CN(C)C)Oc2ccc(NC(=O)CCN3CCOCC3)cc2C1=O	i	i	nt	nt	nt	i
CC(=O)n1cc([C@H]2C=C(C(=O)N3CCCCCCC3)O[C@@H](OCCCCO)C2)c2ccccc21	i	i	nt	nt	nt	i
COC(=O)Nc1ccc(S(=O)(=O)N2CCCc3ccccc32)cc1	nt	nt	i	i	14.9	i
Nc1nc(NCC2CCCO2)nc(Nc2cccc(F)c2)c1[N+](=O)[O-] (centres undefined)	i	31	i	i	i	nt
CCN(CC)S(=O)(=O)c1cccc(C(=O)N/N=C/c2ccc([N+](=O)[O-])o2)c1	i	i	i	51	i	nt
CNC[C@H](CC1CCCCC1)NC[C@H](Cc1ccccc1)NCCC12CC3CC(CC(C3)C1)C2	i	40	nt	i	60	i
CN1CCCCN2[C@H](CO)[C@@H](c3ccc(C#Cc4ccccc4F)cc3)[C@@H]2C1	68.8	i	nt	nt	nt	i
Cc1ccc(S(=O)(=O)NC2CCN(Cc3cccc(OCCO)c3)CC2)cc1	51.5	i	nt	nt	nt	i

High-throughput results as filed in PubChem BioAssay.
